Measurements published in article PMC5161706 (Clinical cancer research : an official journal of the …, 2016).

What was measured:
MNNG cells = assay: Spontaneous; type: in vivo, human; conditions: orthotopically injected MNNG cells, 5mg/kg daily IP (Fig 6E)
Outline: (§1)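 Cells were injected para-osseously into the proximal tibia: K7M2 into female BALB/c mice, human lines into female SCID-beige mice, 8-10 weeks old; MNNG at 1x10^6 cells. Mice received 5mg/kg IP rapamycin or vehicle daily, 5 days/week. Tumours were measured every 3-4 days and limbs amputated at 1.5-1.7 cm3. Survival ran from amputation, with metastasis confirmed at necropsy; Kaplan-Meier analysis, Gehan-Breslow-Wilcoxon test.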

K7M2 cells [1] = assay: Ex vivo lung culture metastatic outgrowth, K7M2; type: cell-based, murine
Outline: (§2)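 Tumor cells were tail-vein injected, and lung sections were then cultured ex vivo. K7M2 cells were grown in female BALB/c mice and MG63.3 in female SCID-beige mice, 8-10 weeks old. Culture media held a final 0.1uM or 1uM rapamycin, or volume-matched DMSO, refreshed every 2 days. Eight sections were imaged per condition. Burden was total GFP+ area per section normalised to day 0.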

K7M2 cells [2] = assay: Spontaneous; type: in vivo, murine; conditions: orthotopically injected K7M2 cells, 5mg/kg daily IP (Fig 6C)
Outline: as §1

MG63.3 cells [3] = assay: In vitro ds-SL-mCherry reporter expression; type: cell-based, human; conditions: 1μM rapamycin, 5 days in culture (Fig 4B)
[4] = system: phosphorylation of p70S6K (Thr389); assay: Immunoblot for phospho- and total p70S6K in K7M2 cells; type: cell-based, murine; conditions: concentrations as low as 0.1μM, 4 hours, immunoblot (Fig 3A)
[5] = system: phosphorylation of p70S6K (Thr389); assay: Immunoblot for phospho- and total p70S6K in MG63.3 cells; type: cell-based, human; conditions: concentrations as low as 0.1μM, 4 hours, immunoblot (Fig 3A)
K7M2 cells [6] = assay: In vitro ds-SL-mCherry reporter expression; type: cell-based, murine; conditions: 1μM rapamycin, 5 days in culture (Fig 4A)
[7] = Single rapamycin dose pharmacokinetic study, whole blood levels; type: in vivo, mice
Outline: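 Naive female athymic nude mice, 8-10 weeks old, received a single 5mg/kg IP dose (n=3 per condition). Whole blood was sampled at 0, 1, 2, 6, 24 and 48 h and quantified by validated LC/MS/MS. Parameters were derived noncompartmentally: Cmax and trough read directly from the data, AUC by the log-linear trapezoidal method.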

MG63.3 cells [8] = assay: Spontaneous; type: in vivo, human; conditions: orthotopically injected MG63.3 cells, 5mg/kg daily IP (Fig 6D)
Outline: as §1

MG63.3 cells [9] = assay: Ex vivo lung culture metastatic outgrowth, MG63.3; type: cell-based, human
Outline: as §2

## CO[C@H]1C[C@@H]2CC[C@@H](C)[C@@](O)(O2)C(=O)C(=O)N2CCCC[C@H]2C(=O)O[C@H]([C@H](C)C[C@@H]2CC[C@@H](O)[C@H](OC)C2)CC(=O)[C@H](C)/C=C(\C)[C@@H](O)[C@@H](OC)C(=O)[C@H](C)C[C@H](C)/C=C/C=C/C=C/1C [rapamycin]
MNNG cells
  survival of mice from time of limb amputation: significantly prolonged survival
K7M2 cells [1]; K7M2, 0.1μM rapamycin (Fig 5B, 5C)
  metastatic outgrowth in ex vivo lung culture: robustly inhibited metastatic outgrowth
K7M2 cells [1]; K7M2, 1μM rapamycin (Fig 5B, 5C)
  metastatic outgrowth in ex vivo lung culture: robustly inhibited metastatic outgrowth
K7M2 cells [2]
  survival of mice from time of limb amputation: significantly prolonged survival
MG63.3 cells [3]
  effect on ds-SL-mCherry reporter expression in vitro: no effect on reporter expression
[4]
  inhibition of phosphorylation of p70S6K: effectively inhibited phosphorylation of p70S6K
[5]
  inhibition of phosphorylation of p70S6K: effectively inhibited phosphorylation of p70S6K
K7M2 cells [6]
  effect on ds-SL-mCherry reporter expression in vitro: no effect on reporter expression
[7]; mice, 5mg/kg IP, noncompartmental methods, predicted sufficient to inhibit p70S6K phosphorylation and exert anti-metastatic activities
  AUC/dose equivalent value: 3,555 [ng*hr/ml]/[mg/kg]
[7]; naïve mice, single IP dose of 5mg/kg, for 24hrs (Fig 3C)
  whole blood concentration maintained: above 0.1 μM
MG63.3 cells [8]
  survival of mice from time of limb amputation: significantly prolonged survival
MG63.3 cells [9]; MG63.3, 0.1μM rapamycin (Fig 5D, 5E)
  metastatic outgrowth in ex vivo lung culture: robustly inhibited metastatic outgrowth
MG63.3 cells [9]; MG63.3, 1μM rapamycin (Fig 5D, 5E)
  metastatic outgrowth in ex vivo lung culture: robustly inhibited metastatic outgrowth
